The list is not random: actives were taken first. Their share in the collection is about 2.3%.
TRPC6 inhibitor: blocks the mouse TRPC6 cation channel; HEK293-TRPC6, membrane potential dye, ACh-evoked depolarization; hits give low values; actives 1.1% (n = 310,000); B-score at 10 µM;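 active = B-score under library mean minus 3 SD, initial fluorescence not abnormally high, positive integrated signal ratio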;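 also: B-score derived from integrated fluorescence ratio over the kinetic read; more negative B-score means stronger inhibition of depolarization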
TRPC4 act: TRPC4 (mouse) channel activation; Q9QUQ5; AID 2237; HEK293 TRPC4beta/mu-opioid, Fluo4 calcium fluorescence; hits give high values; B-score at 10 µM; actives 0.49% (n = 310,000);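 active = B-score above 5 SD of library B-scores, and initial fluorescence ratio not above library mean plus 5 SD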;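 also: positive B-score marks a calcium rise read as TRPC4 activation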
Target sequence (Q9QUQ5 whole entry, looked up): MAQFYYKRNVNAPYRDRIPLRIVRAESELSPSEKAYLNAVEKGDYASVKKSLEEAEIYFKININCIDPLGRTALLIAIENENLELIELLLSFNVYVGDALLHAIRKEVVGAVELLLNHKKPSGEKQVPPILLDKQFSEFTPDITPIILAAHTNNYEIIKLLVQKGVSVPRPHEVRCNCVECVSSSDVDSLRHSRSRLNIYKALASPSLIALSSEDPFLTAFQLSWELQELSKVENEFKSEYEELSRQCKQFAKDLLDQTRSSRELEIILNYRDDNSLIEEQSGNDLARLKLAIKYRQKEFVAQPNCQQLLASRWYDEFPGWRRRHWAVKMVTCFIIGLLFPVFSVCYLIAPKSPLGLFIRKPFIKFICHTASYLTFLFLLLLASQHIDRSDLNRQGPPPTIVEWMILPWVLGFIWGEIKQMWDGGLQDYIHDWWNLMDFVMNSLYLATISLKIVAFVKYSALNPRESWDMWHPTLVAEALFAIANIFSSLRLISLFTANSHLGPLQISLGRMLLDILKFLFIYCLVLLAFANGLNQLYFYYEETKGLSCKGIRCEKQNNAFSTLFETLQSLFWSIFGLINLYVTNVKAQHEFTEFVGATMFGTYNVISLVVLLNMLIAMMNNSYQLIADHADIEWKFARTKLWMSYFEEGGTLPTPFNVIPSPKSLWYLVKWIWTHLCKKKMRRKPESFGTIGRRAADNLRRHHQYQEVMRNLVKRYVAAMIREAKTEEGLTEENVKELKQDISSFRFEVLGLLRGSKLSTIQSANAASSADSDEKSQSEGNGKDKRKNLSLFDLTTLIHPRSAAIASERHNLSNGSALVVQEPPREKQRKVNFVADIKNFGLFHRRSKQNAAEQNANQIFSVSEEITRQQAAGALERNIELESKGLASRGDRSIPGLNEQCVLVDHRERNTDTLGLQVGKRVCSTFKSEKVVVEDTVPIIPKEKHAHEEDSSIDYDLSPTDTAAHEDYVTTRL
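Test system: HEK293 cells stably co-expressing mouse TRPC4beta and mu-opioid receptor | Schedule: Fluo4 dye loading 45 min at room temperature, 110 s recording | Measured by: Kinetic Fluo4 calcium fluorescence, 5 s baseline at 1 Hz | Evaluation: B score of integrated ratio | Controls: Buffer (low) and maximal DAMGO (high)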
TRPC4 block: inhibitors of mouse TRPC4 channel. HEK293 TRPC4beta/mu-opioid, DAMGO-evoked Fluo4 calcium flux; hits give low values. B-score at 10 µM. actives 0.39% (n = 300,000). AID 2247. Q9QUQ5;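 active = B-score over 3 SD under the library average, no early fluorescence shift, positive overall ratio signal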
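material = TRPC4beta/mu-opioid receptor HEK293 cell line | probe or stimulus = sequential submaximal and maximal DAMGO stimulation | compound dosing = one concentration per compound | measured by = Fluo4 Ca2+ flux fluorescence | evaluation = integrated fluorescence ratio relative to baseline, converted to per-well B score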
TRPC4 potent: allosterically enhances the mouse TRPC4 cation channel; Q9QUQ5; HEK293 TRPC4beta/mu-opioid, DAMGO EC20, Fluo-4 Ca2+ flux; hits give high values; B-score at 10 µM; actives 0.42% (n = 310,000); AID 2227;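 active = B-score of calcium response area above 5 SD of library B-scores, with initial fluorescence ratio within 5 SD of library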
TRPC6 act: activates the mouse TRPC6 cation channel | Q61143 | HEK293-TRPC6 membrane potential dye fluorescence; hits give high values | B-score at 10 µM | actives 0.13% (n = 310,000) | AID 2550;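 active = B-score of the integrated fluorescence ratio above library mean plus 3 SD, and starting fluorescence ratio within library mean plus 5 SD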;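 also: higher score means more depolarization so channel activation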
TRPC4 spec 2: second selectivity test of TRPC6 inhibitors: effect on mouse TRPC4; actives 42% (n = 920); HEK293 TRPC4/MOR, membrane potential dye fluorescence; channel activated by saturating DAMGO dose; inhibition, % at 10 µM; shares compounds with TRPC6 inhibitor;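 active = compounds whose fluorescence signal differed from control wells by over 3 SD, either direction, in both duplicate plates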
TRPC4 spec: tests whether TRPC6 inhibitors also affect mouse TRPC4. shares compounds with TRPC6 inhibitor. AID 2777. actives 61% (n = 920). activity change, negative = inhibition, % at 10 µM. HEK293 TRPC4/mu-opioid, membrane potential fluorescence;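 active = rise or fall in signal beyond 3 SD of buffer-only wells in both replicate plates, either sign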;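 also: integrated kinetic ratio of fluorescence range over baseline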
HEK293 MPD ctr 2-1: second counter-screen for TRPC6 inhibitors: parental HEK293 cells; shares compounds with TRPC6 inhibitor; actives 31% (n = 920); parental HEK293 membrane potential dye fluorescence; maximal acetylcholine challenge after compound addition; signal change vs control, % at 10 µM; AID 2779;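 active = membrane potential signal moving either way by over 3 SD of the maximum-effect control, in both duplicate plates, meaning non-specific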
HEK293 MPD ctr-1: counter-screen for TRPC6 inhibitors: effect in parental HEK293 cells; shares compounds with TRPC6 inhibitor; parental HEK293 membrane potential dye fluorescence; membrane potential signal change, % at 10 µM; actives 60% (n = 920); AID 2780;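 active = membrane potential signal shifting up or down by more than 3 SD of buffer-only wells, on both duplicate plates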
HEK293 MPD ctr-2: parental HEK293 nonspecific activity of TRPC6 modulators; AID 488924; membrane potential dye fluorescence; actives 51% (n = 2,400); shares compounds with TRPC6 inhibitor; membrane potential signal change, % at 10 µM;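 active = membrane potential signal moves up or down beyond 5 SD from buffer-only wells, on both duplicate plates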
HEK293 MPD ctr 2-2: second check of TRPC6 modulator effects in parental HEK293 cells | actives 14% (n = 2,400) | membrane potential dye fluorescence; after compound, maximal acetylcholine stimulation | AID 488926 | shares compounds with TRPC6 inhibitor | inhibition, % at 10 µM;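 active = membrane potential signal drops by more than 5 SD from the mean control signal, in both duplicate plates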
TRPC4 ctr mod: mouse TRPC4 off-target activity of TRPC6 modulators; percent change from control (negative = decrease, positive = increase), % at 10 µM; HEK293 TRPC4/mu-opioid, membrane potential fluorescence; actives 69% (n = 2,400); shares compounds with TRPC6 inhibitor;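 active = membrane potential signal moved up or down beyond 5 SD of buffer control wells, in both duplicate plates, actives on both sides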
TRPC4/MOR inh 2: mouse TRPC4 off-target activity of TRPC6 modulators, second screen; HEK293 TRPC4/mu-opioid, membrane potential dye fluorescence; stimulated with maximal-effect DAMGO; actives 55% (n = 2,400); shares compounds with TRPC6 inhibitor; inhibition, % at 10 µM;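 active = drop in membrane potential signal beyond 5 SD of the control wells in both duplicate plates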;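 also: TRPC4 counter screen for TRPC6 hits run under conditions tuned for TRPC6 not TRPC4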
TRPC6 inh conf: confirmation of mouse TRPC6 inhibitors; HEK293-TRPC6, membrane potential dye, ACh-evoked depolarization; inhibition, % at 10 µM; shares compounds with TRPC6 inhibitor; actives 43% (n = 3,300);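 active = fluorescence ratio falls more than 5 SD below the full-stimulation control mean, in both duplicate runs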;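 also: integrated fluorescence ratio of peak minus minimum over baseline after agonist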
TRPC6 act confirm: confirmation of mouse TRPC6 activators; shares compounds with TRPC6 inhibitor; HEK293-TRPC6 membrane potential dye fluorescence, FDSS; activation, % at 10 µM; actives 11% (n = 2,800); AID 488961;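 active = ratio signal rise beyond 5 SD above unstimulated control wells' mean, seen in both duplicate runs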
Large screens that a line does not name were inactive (follow-up assays come after a bar, where shown).

COc1cccc2sc3ccc(C#CC4(N)CCCCC4)cc3c(=O)c12	TRPC6 inhibitor -9.23 | TRPC4 spec 2 59.0% | TRPC4 spec -14.6% | HEK293 MPD ctr 2-1 inactive | HEK293 MPD ctr-1 -228.0% | TRPC6 inh conf 57.0% | TRPC6 act confirm inactive
CC1=CC(=C(C#N)c2nc3ccccc3s2)C=C(C)N1CC1CCCO1 (stereo not given)	TRPC6 inhibitor -9.8 | HEK293 MPD ctr-2 486% | HEK293 MPD ctr 2-2 inactive | TRPC4 ctr mod -92% | TRPC4/MOR inh 2 inactive | TRPC6 inh conf inactive | TRPC6 act confirm inactive
CC(C)NC(=O)C(=O)Nc1cc2c3c(c1)C(C)C(=O)N3CCC2 (stereo not given)	none
COc1cc(/C=N/NC(=O)COc2ccc([N+](=O)[O-])cc2)ccc1OCC(=O)N1CCOCC1	none
CN(CCc1ccccn1)C(=O)CCC1CCCN(C(=O)c2ccsc2)C1 (stereo not given)	none
Cc1c(CCOC(=O)c2ccc([N+](=O)[O-])cc2)sc[n+]1CC(=O)c1ccccc1	TRPC6 inhibitor -7.4, TRPC4 block -6 | HEK293 MPD ctr-2 -262% | HEK293 MPD ctr 2-2 inactive | TRPC4 ctr mod -40% | TRPC4/MOR inh 2 36% | TRPC6 inh conf 40% | TRPC6 act confirm inactive
COc1cc(/C=C2\SC(=O)N(CCN)C2=O)ccc1OS(=O)(=O)c1cc(C)ccc1C	TRPC6 inhibitor -7.2 | TRPC4 spec 2 inactive | TRPC4 spec inactive | HEK293 MPD ctr 2-1 inactive | HEK293 MPD ctr-1 inactive | TRPC6 inh conf inactive | TRPC6 act confirm inactive
CN(C)CCNC(=O)c1ccc2c(c1)N(Cc1ccc(F)cc1)CCS2	TRPC6 inhibitor -6.41 | HEK293 MPD ctr-2 inactive | HEK293 MPD ctr 2-2 inactive | TRPC4 ctr mod inactive | TRPC4/MOR inh 2 73.5% | TRPC6 inh conf 66.0% | TRPC6 act confirm inactive
O=C1OCCC1Sc1nnc(-c2cccnc2)n1-c1ccccc1F (stereo not given)	TRPC6 inhibitor -7.5 | TRPC4 spec 2 inactive | TRPC4 spec inactive | HEK293 MPD ctr 2-1 inactive | HEK293 MPD ctr-1 inactive | TRPC6 inh conf inactive | TRPC6 act confirm inactive
Cc1ccccc1Cn1ccc(NC(=O)c2cnn3cccnc23)n1	none
CCCN=C(Nc1ccc(Cl)cc1)c1cccnc1	none
CCN(CC)c1ccc(C=C2C(=O)OC3(CCCCC3)OC2=O)cc1	TRPC6 act 58.8 | HEK293 MPD ctr-2 723.5% | HEK293 MPD ctr 2-2 inactive | TRPC4 ctr mod 161.5% | TRPC4/MOR inh 2 inactive | TRPC6 inh conf inactive | TRPC6 act confirm 188.0%
CCOC(=O)C1CCN(c2cc(C)nc3ccc(OC)cc23)CC1	TRPC6 inhibitor -8.94 | HEK293 MPD ctr-2 -235.5% | HEK293 MPD ctr 2-2 85.0% | TRPC4 ctr mod -36.5% | TRPC4/MOR inh 2 69.5% | TRPC6 inh conf 86.5% | TRPC6 act confirm inactive
O=C(Nc1cccc(-c2cnc3ccccc3n2)c1)C1CC(=O)N(c2ccccc2)C1 (stereo not given)	none
Cc1ccc(-c2nc(NCc3cccnc3)c3ccccc3n2)cc1	none
CC(C)(O)C#Cc1ccc(CN2CCN(C3CCCCC3)C(CCO)C2)s1 (stereo not given)	TRPC6 inhibitor -7.39 | TRPC4 spec 2 inactive | TRPC4 spec inactive | HEK293 MPD ctr 2-1 inactive | HEK293 MPD ctr-1 inactive | TRPC6 inh conf inactive | TRPC6 act confirm inactive
CCN(CC)C(=O)c1cc2sc3ccccc3c2s1	none
NCCN1C(=O)S/C(=C\c2ccc3c(c2)OCO3)C1=O	TRPC6 inhibitor -5.4 | HEK293 MPD ctr-2 inactive | HEK293 MPD ctr 2-2 inactive | TRPC4 ctr mod -9.5% | TRPC4/MOR inh 2 42% | TRPC6 inh conf 36% | TRPC6 act confirm inactive
O=[N+]([O-])c1cc(/C=N/n2cnnc2)ccc1N1CCCC1	TRPC6 inhibitor -5.2 | HEK293 MPD ctr-2 -76% | HEK293 MPD ctr 2-2 inactive | TRPC4 ctr mod -15% | TRPC4/MOR inh 2 inactive | TRPC6 inh conf inactive | TRPC6 act confirm inactive
O=C(CNc1ccc(Oc2ccccc2)cc1)N1CCOCC1	TRPC6 inhibitor -5.72 | HEK293 MPD ctr-2 inactive | HEK293 MPD ctr 2-2 inactive | TRPC4 ctr mod inactive | TRPC4/MOR inh 2 inactive | TRPC6 inh conf inactive | TRPC6 act confirm inactive
O=C(Nc1ccc2c(c1)CCC2)c1cnc(Cl)c(Cl)c1	none
O=C(N/N=C/c1cccnc1)c1ccc([N+](=O)[O-])cc1	TRPC6 inhibitor -5.28 | HEK293 MPD ctr-2 -195.5% | HEK293 MPD ctr 2-2 inactive | TRPC4 ctr mod -36.0% | TRPC4/MOR inh 2 29.5% | TRPC6 inh conf inactive | TRPC6 act confirm inactive
CCCCC1(C)OC(=O)C(=Cc2ccc(N(CC)CC)cc2)C(=O)O1 (stereo not given)	TRPC6 act 35.7 | HEK293 MPD ctr-2 active | HEK293 MPD ctr 2-2 inactive | TRPC4 ctr mod 185.5% | TRPC4/MOR inh 2 inactive | TRPC6 inh conf inactive | TRPC6 act confirm 368.0%
COC(=O)c1ccc(S(=O)(=O)N2CCCCCC2)n1C	TRPC6 inhibitor -5.4 | HEK293 MPD ctr-2 inactive | HEK293 MPD ctr 2-2 inactive | TRPC4 ctr mod 7.5% | TRPC4/MOR inh 2 inactive | TRPC6 inh conf inactive | TRPC6 act confirm inactive
O=C(CSc1ccc([N+](=O)[O-])cn1)Nc1cc(C(F)(F)F)ccc1N1CCOCC1	none
COc1ccc(/C=N/NC(=O)CN2CCS(=O)(=O)CC2)cc1	none
COC(=O)c1cc(S(=O)(=O)N2CCOCC2)ccc1Sc1ccccc1N	none
CC(C)(C)n1nnnc1C(c1cc2cc3c(cc2[nH]c1=O)OCCO3)N1CCSCC1 (stereo not given)	TRPC6 inhibitor -5.17 | HEK293 MPD ctr-2 inactive | HEK293 MPD ctr 2-2 inactive | TRPC4 ctr mod inactive | TRPC4/MOR inh 2 inactive | TRPC6 inh conf 52.5%
